Apaf-1 act: activators of human Apaf-1 apoptosome; Apaf-1 apoptosome caspase-3 activation, DEVD-Rh110 fluorescence; hits give low values; AID 489031; hit rate 0.31% among 330,000; activity change, negative = activation, % at 20 µM;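 active = activity change at or below -40% at 20 µM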
Target sequence (O14727 whole entry, looked up): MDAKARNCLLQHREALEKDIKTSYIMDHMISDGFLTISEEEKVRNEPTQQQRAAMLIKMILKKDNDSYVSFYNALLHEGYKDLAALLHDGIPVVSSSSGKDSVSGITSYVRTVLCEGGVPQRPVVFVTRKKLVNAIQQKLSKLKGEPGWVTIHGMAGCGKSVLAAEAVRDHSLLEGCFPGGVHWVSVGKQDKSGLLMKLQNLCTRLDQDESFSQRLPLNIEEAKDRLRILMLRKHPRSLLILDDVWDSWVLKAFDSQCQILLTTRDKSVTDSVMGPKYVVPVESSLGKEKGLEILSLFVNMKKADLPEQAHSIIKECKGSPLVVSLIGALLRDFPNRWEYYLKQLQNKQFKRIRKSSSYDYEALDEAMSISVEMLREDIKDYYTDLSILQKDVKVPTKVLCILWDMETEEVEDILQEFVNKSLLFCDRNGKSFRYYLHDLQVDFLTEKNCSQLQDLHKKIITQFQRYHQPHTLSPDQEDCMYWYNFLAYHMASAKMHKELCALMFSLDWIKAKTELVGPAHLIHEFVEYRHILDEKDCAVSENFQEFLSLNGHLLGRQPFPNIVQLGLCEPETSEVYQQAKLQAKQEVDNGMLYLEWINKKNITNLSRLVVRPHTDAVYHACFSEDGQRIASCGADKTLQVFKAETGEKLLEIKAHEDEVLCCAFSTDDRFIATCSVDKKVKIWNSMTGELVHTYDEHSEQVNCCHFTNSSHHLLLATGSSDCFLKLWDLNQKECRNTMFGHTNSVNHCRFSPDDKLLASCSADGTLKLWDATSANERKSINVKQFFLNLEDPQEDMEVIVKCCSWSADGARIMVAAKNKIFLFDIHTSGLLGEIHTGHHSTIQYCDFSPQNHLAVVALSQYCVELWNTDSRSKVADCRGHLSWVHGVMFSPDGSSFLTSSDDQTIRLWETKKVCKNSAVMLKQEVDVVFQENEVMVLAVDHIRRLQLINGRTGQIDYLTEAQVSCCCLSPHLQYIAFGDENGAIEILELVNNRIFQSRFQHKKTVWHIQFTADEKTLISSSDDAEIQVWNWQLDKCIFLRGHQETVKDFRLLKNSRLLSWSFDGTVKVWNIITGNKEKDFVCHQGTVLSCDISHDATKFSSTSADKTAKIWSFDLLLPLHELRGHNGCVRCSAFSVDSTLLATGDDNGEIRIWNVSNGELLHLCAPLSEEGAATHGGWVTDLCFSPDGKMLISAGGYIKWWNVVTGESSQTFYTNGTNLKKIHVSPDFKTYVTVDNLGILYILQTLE
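Material: biochemical Apaf-1 apoptosome reconstitution; Medium: 20 mM HEPES buffer, pH 7.5, containing CHAPS and BSA; Reagent: dATP, cytochrome c, and (Z-DEVD)2-Rh110 caspase-3 substrate; Times: 30 min preincubation, 50 min reaction, room temperature; Signal: Rh110 fluorescence, excitation 480 nm, emission 540 nm; Measure: Caspase-3 activity via Apaf-1.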
Rh110 act interf: interferes with Rh110 fluorescence, flagging false Apaf-1 activators; shares compounds with Apaf-1 act; Rh110 fluorescence interference, quenched caspase reaction, Ex480/Em540; fluorescence interference (activity change), % at 20 µM, hits read low; 980 tested, under 10 active; AID 504616;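 active = mean activity change at or below -40% when tested at 20 µM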
Apaf-1 act conf: Apaf-1 (human) activation, single-dose confirmed; activity change, negative = activation, % at 20 µM; shares compounds with Apaf-1 act; hit rate 5% among 980; reconstituted apoptosome caspase-3 activity, DEVD-Rh110 fluorescence; hits give low values;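 active = mean activity change at or below -40%, meaning activation of 40% or more, at 20 µM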
* = called active by the depositor; . = no result shown. Not all results are given here.

SMILES	Apaf-1 act	Rh110 act interf	Apaf-1 act conf
Cc1cc(C(=O)Nc2ccccc2N2CCCCC2)no1	-512*	8	17
O=C(NC1=C(NC2CCS(=O)(=O)C2)C(=O)c2ccccc2C1=O)c1ccccc1 (centres undefined)	88	.	.
COc1ccc(-c2ccc(C(c3c(C)[nH][nH]c3=O)c3c(C)[nH][nH]c3=O)o2)c([N+](=O)[O-])c1	75	.	.
O=C(c1ccccc1)c1coc2c1C(=O)c1ccccc1C2=O	64	.	.
CC[C@@H](C)[C@@H]1CN([C@@H](C)CN2CCC[C@H]2CN2C(N)=NC[C@H]2CC(C)C)C(=N)N1CCc1ccc(Cl)c(Cl)c1	52	.	.
C#CCOCCOCCOCCNc1nc(N2CCN(C(=O)CCCCCCCCCCNC(=O)[C@H](CCCCN)n3cc(C[C@@H](C)CC)nn3)CC2)nc(N2CCN(C(=O)CCCCCCCCCCNC(=O)[C@H](CCCN=C(N)N)n3cc(C[C@@H](C)CC)nn3)CC2)n1	55	.	.
CCN1CCN(c2ccc(NC(=O)c3cc4ccccc4cc3OC)cc2C)CC1	51	.	.
Fc1ccc(N2CCN(c3nc(CN4CCOCC4)nc4scc(-c5ccccc5)c34)CC2)cc1	41	.	.
Cc1[nH]n(-c2ccccc2)c(=O)c1C(c1ccc(O)c([N+](=O)[O-])c1)c1c(C)[nH]n(-c2ccccc2)c1=O	87	.	.
O=C(c1ccccc1)c1ccc2c(c1)OCCOCCOCCOCCO2	-208*	1	1
CCN(CC)c1ccc(/C=C2/C(=O)N(c3ccc([N+](=O)[O-])cc3)N=C2N2CCOCC2)cc1	56	.	.
CCCC1=Nc2cc(C(=O)NCCCOCC)ccc2Sc2ccccc21	45	.	.
COc1ccc(N2CCN(C(=O)c3ccc(COc4ccc5c(C)cc(=O)oc5c4)cc3)CC2)cc1	58	.	.
COc1ccc(C(=O)C(Sc2nnc(C)c(=O)[nH]2)c2ccc(OC)cc2)cc1 (centres undefined)	-114*	7	17
COc1ccc(N2CCN(Cc3nc4ccccc4n3C)CC2)cc1	-108*	0	-1
CCC(CO)Oc1cc(NCc2cccnc2)c2ncn(C(C)C)c2c1 (centres undefined)	63	.	.
COc1ccc(NC(=O)CCCCCN2C(=O)c3cccc([N+](=O)[O-])c3C2=O)c(OC)c1	41	.	.
COc1ccccc1N1CCN(CC(O)COc2cccc3ccccc23)CC1 (centres undefined)	17	.	.
CCOC(=O)c1c(C)n(-c2ccc(C)cc2)c2c(C(C(C)=O)C(=O)O)c(Br)c(O)c(O)c12 (centres undefined)	50	.	.
Cc1nn2c(-c3ccncc3)nnc2c2ccccc12	74	.	.
CCOC(=O)N1CCN(S(=O)(=O)N2CCCC(C(=O)NCCCN3CCCCC3CC)C2)CC1 (centres undefined)	-61*	1	18
Cc1c(CCOC(=O)c2ccc(Cl)cc2Cl)sc[n+]1CC(=O)c1ccccc1	56	.	.
O=C(NNc1ccccc1C(F)(F)F)c1cccs1	-107*	4	8
O=C(NCc1ccc2c(c1)OCO2)Nc1cccc(Cl)c1	-45*	-4	10
O=C1N/C(=C\c2ccc(O)cc2)C(=O)c2ccccc21	97	.	.
SMILES	Apaf-1 act	Rh110 act interf	Apaf-1 act conf
CCN1CCN(c2ccc(S(=O)(=O)N3CCCCC3)cc2NC(=O)/C=C/c2cc(OC)ccc2OC)CC1	46	.	.
Cc1cccc(C)c1OCc1cc(C(=O)NCC2CCCCC2)no1	-57*	2	13
C#CCOCCOCCOCCNc1nc(N2CCN(C(=O)CCCCCCCCCCNC(=O)Cn3cc(C[C@@H](C)O)nn3)CC2)nc(N2CCN(C(=O)CCCCCCCCCCNC(=O)[C@H](CCCN=C(N)N)n3cc(C[C@@H](C)CC)nn3)CC2)n1	62	.	.
CCOC(=O)C(=O)Nc1cc(Cl)ccc1C	-54*	11	10
COc1cccc2c3c(c(=O)[nH]c12)CCC(C)(C)O3	-63*	-9	10
Fc1ccccc1NC(=S)Nc1cccc2cnccc12	97	.	.
Cc1[nH][nH]c(=O)c1C(c1ccc(-c2cccc(Cl)c2)o1)c1c(C)[nH][nH]c1=O	87	.	.
Cc1ccc(-c2csc(NC(=O)C3=NN(C4CCS(=O)(=O)C4)C(=O)CC3)n2)cc1 (centres undefined)	-58*	8	-21
Nc1ccc(Oc2ncccn2)cc1	44	.	.
Cc1nc(C(=O)NNC(=O)Nc2ccccc2)cs1	57	.	.
C=C[C@@H]1CN2CCC1C[C@@H]2[C@@H](O)c1ccnc2ccc(OC)cc12 (some centres undefined)	1	.	.
COc1cc2c(cc1OC)C(c1ccc(-c3ccc(Cl)c(Cl)c3)o1)=NCC2	41	.	.
Cc1ccc(C(=O)NCC(=O)N2CCCCCCC2)cc1	61	.	.
O=C(OCC(=O)N1CCN(S(=O)(=O)c2ccc(Cl)cc2)CC1)c1ccc([N+](=O)[O-])o1	69	.	.
CC(=O)Nc1ccc(N2CC(C)(C)C2=O)cc1	-58*	6	11
Cc1ccc(CN2CC(C(=O)N3CCN(S(=O)(=O)c4ccc(C)cc4C)CC3)CC2=O)cc1 (centres undefined)	48	.	.
